The labels stand for the following.
B1: tRNA (parent)
chain: GUUCCGUUGGCGUAAUGGUAACGCGUCUCCCUCCUAAGGAGAAGACUGCGGGUUCGAGUCCCGUACGGAACG

Fewer inactive variants are shown than the library holds.

Variants of B1 are the subject of the data set. Put plainly: yeast fitness relative to wild type (ratio to wild type); higher = fitter; tRNA-Arg(CCU), competitive growth, 37 C, YPD. The method, boiled down: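 Amplicons of the tRNA-Arg(CCU) gene were sequenced, 100-nucleotide paired-end, from the start population and from each end population of a pooled yeast competition. The competition, in six parallel replicates, lasted 24 hours in YPD at 37°C. Fitness relative to wild type was calculated from changes in genotype frequencies. Genotypes had to have ≥ 100 starting reads, and estimates < 0.5 were set to 0.5.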
In the case of GUUCCGUUGGCGUAAUGGUAACGCGUCUCGCUCCUAAGGAGAAGAAGGAGGAUUCGACUCUCGGGCGGAACG [C30G C46A U47G C49A G52A G58C C61U U64G A65G], the yeast fitness is not above 0.5. Under GUUCCGUUGGCGUAAUGGUAACGCGUCUCGCUCCUAAGGAGAAGAAUGCGGGUUCGAGUACCGUACGGAACG [C30G C46A C60A] stands not above 0.5. In the case of GUUCCGUUGGCGUAAUGGUAACGCGUCUCGCUCCUAAGGAGAAGACUGCGCGUUCUAGUCCCGUACGGAACG [C30G G51C G56U], the yeast fitness amounted to 0.628. GUUCCGUUGGCGUAAUGGUAACGCGUCUCGGUCCUAACGAGAAGAGUGUGGGUUCGAGUCCCGUACGGAACG [C30G C31G G38C C46G C49U]: the yeast fitness amounted to 0.532. On to GUUCCGUUGGCGUAAUGGUAACGCGUCUCGAUCCUGAGGAGAAGACUGCGGGUUCGAGUCCCCUACGGAACG [C30G C31A A36G G63C], for which the yeast fitness was not above 0.5.

As for GUUCCGUUGGCGUAAUGGUAACGCGUCUCGCUCCUAAGGAGAAGACUGCGGGUUCGAGUACCGUACGGAACG [C30G C60A], the yeast fitness is 0.739. As for GUUCCGUUGGCGUAAUGGUAACGCGUCUCGCUCCUAAGGAGAAGACUGCGGGUUCGAGUGCCGUACGGAACG [C30G C60G], the yeast fitness turned out to be 0.521.

For the variant GUUCCGUUGGCGUAAUGGUAACGCGUCUCGCUCCUAAGGAGAAGACUGCGGGUUCGAGUUCCGUACGGAACG [C30G C60U], the yeast fitness was found to be 0.552. With GUUCCGUUGGCGUAAUGGUAACGCGUCUCGCUCCUAAGGAGAAGACUGCGGGUUCGACUCCCCUACGGAACG [C30G G58C G63C], the yeast fitness was not above 0.5. GUUCCGUUGGCGUAAUGGUAACGCGUCUCGUUCCUAAGGAGAAGACUGCGGGUUCAAGUCCUGUACGGGACG [C30G C31U G56A C62U A69G]: the yeast fitness is not above 0.5. For GUUCCGUUGGCGUAAUGGUAACGCGUCUCGCUCCUAAGGAGAAGACUGCGGGUUCGAGUCUCGUACGGAGCG [C30G C61U A70G], the yeast fitness amounted to 0.603. As for GUUCCGUUGGCGUAAUGGUAACGCGUCUCGCUUCUAAGGAGAAGACUGCGGGUUCGACUCCCGAACGGAACG [C30G C33U G58C U64A], the yeast fitness turned out to be 0.56. Turning to GUUCCGUUGGCGUAAUGGUAACGCGUCUCGCUCCUAAGGAGAAGACUGCGGGUUCGAGUCCCGUACGAAACG [C30G G68A], the yeast fitness was 0.698. The figure for GUUCCGUUGGCGUAAUGGUAACGCGUCUCGCUCCUAAGGAGAAGACUGCGGGUUCGAGUCCCGUACGCAACG [C30G G68C] is 0.691; for GUUCCGUUGGCGUAAUGGUAACGCGUCUCGCUCCUAAGGAGAAGACUGCGGGUUCGAGUCCCGUACGUAACG [C30G G68U] it is 0.64. For GUUCCGUUGGCGUAAUGGUAACGCGUCUCGCUUCUAAGGAGAAGUCUGCGGGUUCGAGUCCCGUACGGAACG [C30G C33U A45U], the yeast fitness stood at 0.57. With GUUCCGUUGGCGUAAUGGUAACGCGUCUCGCUCCUAAGGAGAAGACUGCGCGUUCGAGUCCCGUGCGGAACG [C30G G51C A65G], the yeast fitness is not above 0.5.

Consider GUUCCGUUGGCGUAAUGGUAACGCGUCUCGCUCCUAAGGAGAAGACUGCGGGUUCGAAUCCCGUACGGUACG [C30G G58A A69U], for which the yeast fitness stood at 0.535. Turning to GUUCCGUUGGCGUAAUGGUAACGCGUCUCGCUCCUAAGGAGAAGACUGCGGGUUCGAGUCCCGUACUGAACG [C30G G67U], the yeast fitness was determined as 0.589. With GUUCCGUUGGCGUAAUGGUAACGCGUCUCGCUCCUAAGGAGAAGACUGCGGGUUCGAGUCCCGUACAGAACG [C30G G67A], the yeast fitness was 0.619. For GUUCCGUUGGCGUAAUGGUAACGCGUCUCGCUGCUAAGGAGAAGACUGCGGGUUCGAGUCCCGUACGGAUCG [C30G C33G A70U], the yeast fitness is 0.532. The figure for GUUCCGUUGGCGUAAUGGUAACGCGUCUCGGACCUAAGGAGAAGACUGCGGGUUCGAGUCCCGUAUGGAACG [C30G C31G U32A C66U] is 0.527; for GUUCCGUUGGCGUAAUGGUAACGCGUCUCGCUCCUAAGGAGAAGACUGCGGGUUCGAGUCCGGUACGGAACG [C30G C62G] it is 0.551. With GUUCCGUUGGCGUAAUGGUAACGCGUCUCGCUCCUAAGGAGAAGACUGCGGGUUCGAGUCCAGUACGGAACG [C30G C62A], the yeast fitness is 0.61. The figure for GUUCCGUUGGCGUAAUGGUAACGCGUCUCGCUCGUAAGCAGAAGACUGCGGGUUCGAGUCCCGUACGGCACG [C30G C34G G39C A69C] is not above 0.5; for GUUCCGUUGGCGUAAUGGUAACGCGUCUCGCUCCUAAGGAGAAGAAUGCGGGUUCGAGUCCCGUACGGAGCG [C30G C46A A70G] it is 0.591. The figure for GUUCCGUUGGCGUAAUGGUAACGCGUCUCGCGCCUAAGGAGAAGAGUGCGGGUUCGAGUCCCGUAUGGAACG [C30G U32G C46G C66U] is not above 0.5. Take GUUCCGUUGGCGUAAUGGUAACGCGUCUCGCUCCUAAGGAGAAGACUGAGGGCUCGAGUCCCGUACGGAACG [C30G C49A U53C]: the yeast fitness worked out at 0.563. Regarding GUUCCGUUGGCGUAAUGGUAACGCGUCUCGCUGCUAAGGAGAAGACUGCGGGUUCGAGUCCCGUACGGCACG [C30G C33G A69C], the yeast fitness amounted to 0.544.

As for GUUCCGUUGGCGUAAUGGUAACGCGUCUCGCUUCUAAGGAGAAGACUGCGGGUUCGAGUCCCGUACGGAACG [C30G C33U], the yeast fitness was determined as 0.555. For the variant GUUCCGUUGGCGUAAUGGUAACGCGUCUCGCUGUUAAGGAGUAGACUGCGGGUUCGAGUCCCGUAUCGAACG [C30G C33G C34U A42U C66U G67C], the yeast fitness is not above 0.5. The figure for GUUCCGUUGGCGUAAUGGUAACGCGUCUCGCUCCUAAGGAGAAGAGUGCGGCUUCGAGUCCCGUACGCAACG [C30G C46G G52C G68C] is not above 0.5. Turning to GUUCCGUUGGCGUAAUGGUAACGCGUCUCGCUCCUAAGGAGAAGACUGCGGGUUCGAGUCUCGUACGGUACG [C30G C61U A69U], the yeast fitness was not above 0.5.

For the variant GUUCCGUUGGCGUAAUGGUAACGCGUCUCGCUCCUAAGGAGAAGAGUGCGGGUUCGAGUUCCGUACGGGACG [C30G C46G C60U A69G], the yeast fitness was not above 0.5. As for GUUCCGUUGGCGUAAUGGUAACGCGUCUCGCUGUUAAGGAGUAGACUGCGGGUUCGAGUCCCGUCCGGAACG [C30G C33G C34U A42U A65C], the yeast fitness is not above 0.5.

Regarding GUUCCGUUGGCGUAAUGGUAACGCGUCUCGCACCUAAGGGGAAGACUGCGGGUUCGAGUCGCGUACGGAACG [C30G U32A A40G C61G], the yeast fitness is not above 0.5.

Consider GUUCCGUUGGCGUAAUGGUAACGCGUCUCGCUUCUAAGGAGAAGACUGUGGGUUCGAGUCCCGUACGGAACG [C30G C33U C49U], for which the yeast fitness turned out to be 0.556. As to GUUCCGUUGGCGUAAUGGUAACGCGUCUCGCUCCUAAGGAGAAGACUGCGGGUUCGACUCCCGUACGGAACG [C30G G58C], the yeast fitness stood at 0.637.

The values above are taken from the RNAGym collection of RNA variant scans (doi:10.1126/science.aae0568).
